Laboratory results taken from ChEMBL document CHEMBL1124291, “New actinomycin D analogues as superior chemotherapeutic agents against primary and advanced colon tumors and colon xenografts in nude mice” (J Med Chem, 1988).

Experiments:
[1] = tested on: MC-38; experiment: Mean survival time of treated / untreated group x100. (number of over 100-day survivors/number of total mice in the group) at a dose 1.20 mg/kg; type: functional, Mus musculus; details: dose 1.2 mg/kg
Procedure, shortened: (§1)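 CDF1 mice were implanted sc on day 0 with colon 38 adenocarcinoma fragments (70 mg) and given iv drug on days 1, 5 and 9. %T/C = median survival of treated / untreated × 100. Number of mice surviving over 100 days / group total is given in parentheses.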

[2] = species on record: Rattus norvegicus; experiment: Percent of the unconverted isolated from incubation mixture containing rat microsomes; type: functional
Procedure, shortened: (§2)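 Tritiated analogues were incubated with two systems. (T) sonicated P388 cell homogenates, 37 °C for 16 h. (M) liver microsomes from phenobarbital-induced rats, 6 h with an NADPH-generating system (glucose-6-phosphate dehydrogenase plus glucose 6-phosphate). Metabolites and water-soluble conjugates were isolated, separated by HPLC and expressed as percentages.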

[3] = species on record: Rattus norvegicus; experiment: Stimulation of NADPH oxidation in the presence of rat liver microsomes; type: functional
Procedure, shortened: (§3)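 Drug-stimulated superoxide generation with rat liver microsomal enzymes and NADPH as cofactor. NADPH oxidation was read at 340 nm. Adrenochrome formed from epinephrine was read at 480 nm, with or without superoxide dismutase. % stimulation = [(drug-stimulated rate − basal rate)/basal rate] × 100. Values are mean ± standard error of triplicate analyses.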

[4] = DNA-cleaving ability expressed as % of closed circular pBR322 DNA cleaved at 10 uM conc 10 uM
[5] = tested on: MC-38; experiment: Number of toxic deaths/number of mice in a group of non tumored mice treated in parallel with the tumor-bearing mice and observed for 100 days at a dose 0.30 mg/Kg; value given as 0/9; type: functional, Mus musculus
Procedure, shortened: (§4)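 Non-tumored CDF1 mice were treated in parallel with colon 38 tumor-bearing mice: iv injections on days 1, 5 and 9, groups of nine. Deaths were counted over 100 days of observation and reported as toxic deaths / mice in group.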

[6] = species on record: Rattus norvegicus; experiment: DNA-cleaving ability expressed as % of closed circular pBR322 DNA cleaved […] conc 50 uM; type: functional
Procedure, shortened: (§5)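 pBR322 DNA (200 μM nucleotides) in 10 mM Tris·HCl pH 7.8 and 50 mM NaCl, with 4 mM Na₂S₂O₄ and 100 μM FeCl₂. Incubated with drug for 1 h at 20 °C, kept air-saturated. Supercoiled and open-circular forms were separated by agarose gel electrophoresis, stained with ethidium bromide and quantitated by densitometry. % cleaved was calculated from the open- and closed-circular amounts.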

[7] = tested on: pBR322 plasmid DNA; experiment: DNA-cleaving ability expressed as % of closed circular pBR322 DNA cleaved […]
[8] = tested on: B16; experiment: in vivo Antitumor activity against B16 melanoma cells at a optimal dose 300 ug/Kg /inj measured as %ILS (%increase life span); type: functional; details: Mus musculus
Procedure, shortened: (§6)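 BDF1 mice in groups of nine were implanted ip on day 0 with 0.2 mL of 1:5 (w/v) B16 melanoma brei; drugs were given ip. Survival is reported as median survival time in days with range, and as %ILS, with survivors counted on day 65 out of total injected.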

[9] = tested on: P388 (Mus musculus); experiment: Percent of the unconverted isolated from incubation mixture containing tumor cell homogenate(T)
[10] = tested on: MC-38; experiment: Number of toxic deaths/number of mice in a group of non tumored mice treated in parallel with the tumor-bearing mice and observed for 100 days at a dose 0.60 mg/Kg; value given as 1/9; type: toxicity; details: mouse, in vivo, 0.6 mg/kg, 2400 h; procedure, shortened: as §4
[11] = species on record: Rattus norvegicus; experiment: DNA-cleaving ability expressed as % of closed circular pBR322 DNA cleaved at 100 uM conc 100 uM; type: functional; procedure, shortened: as §5
[12] = tested on: B16; experiment: in vivo Antitumor activity against B16 melanoma cells at dose 300 ug/Kg /inj measured as Mean survival time (MST); type: functional, Mus musculus; procedure, shortened: as §6
[13] = tested on: MC-38; experiment: Activity against advanced carcinoma C38 Tumor in CDF1 Mice at dose 0.30 mg/ kg measured as % inhibition of tumor; type: functional; details: Mus musculus
[14] = tested on: P388; experiment: 50% inhibition of incorporation precursor [14C]uridine into RNA P388 cell lines; type: functional, cell-based; details: Mus musculus
[15] = tested on: P388 (Mus musculus); experiment: Percent of the tissue bound conjugates isolated from incubation mixture containing tumor cell homogenate(T)
[16] = tested on: MC-38; experiment: Number of toxic deaths/number of mice in a group of non tumored mice treated in parallel with the tumor-bearing mice and observed for 100 days at a dose 1. 20 mg/Kg; value given as 2/9; type: toxicity, cell-based; details: mouse, in vivo, 2400 h; procedure, shortened: as §4
[17] = tested on: MC-38; experiment: Activity against advanced carcinoma C38 Tumor in CDF1 Mice at dose 1.20 mg/ kg measured as % inhibition of tumor; type: functional; details: Mus musculus
[18] = tested on: HT-29; experiment: 50% inhibition of incorporationf precursor [3H]thymidine into DNA HT-29 cell lines; type: functional, cell-based; details: Homo sapiens, HT-29, 2 h
Procedure, shortened: (§7)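 HT-29 colon carcinoma monolayers, 10^4 cells per well, five wells per concentration. Drug exposure lasted 2 h, with [³H]thymidine and [2-¹⁴C]uridine (0.5 μCi each) added for the last hour. Cells were washed, trypsinized, counted and precipitated onto glass-fiber filters with 10% TCA. Acid-precipitable radioactivity was measured. IC50 is the concentration inhibiting 50% of incorporation; data are averages of replicate experiments.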

[19] = tested on: MC-38; experiment: Mean survival time of treated / untreated group x100. (number of over 100-day survivors/number of total mice in the group) at a dose 0.60 mg/kg; type: functional, Mus musculus; details: dose 0.6 mg/kg; procedure, shortened: as §1
[20] = tested on: P388 (Mus musculus); experiment: Percent of the protein conjugates isolated from incubation mixture containing tumor cell homogenate(T)
[21] = tested on: P388; experiment: 50% inhibition of incorporation of precursor [3H]thymidine into DNA P388 cell lines; type: functional, cell-based; details: Mus musculus, P388, 2 h
[22] = species on record: Rattus norvegicus; experiment: Percent of the SAD isolated from incubation mixture containing tumor cell homogenate(T) after 7.7 min; type: functional; procedure, shortened: as §2
[23] = species on record: Mus musculus; experiment: Percent of the SAD glucuronide and/or sulfate isolated from incubation mixture containing tumor cell homogenate(T) after 8.0, 10.5 min
[24] = species on record: Rattus norvegicus; experiment: Percent of the tissue bound conjugates isolated from incubation mixture containing rat microsomes; type: functional; procedure, shortened: as §2
[25] = species on record: Rattus norvegicus; experiment: The formation of adrenochrome from epinephrine in the absence of SOD(super oxide dismutase); type: functional; procedure, shortened: as §3
[26] = species on record: Rattus norvegicus; experiment: Percent of the protein conjugates isolated from incubation mixture containing rat microsomes; type: functional; procedure, shortened: as §2
[27] = species on record: Rattus norvegicus; experiment: The formation of adrenochrome from epinephrine in the presence of SOD(super oxide dismutase); + denotes ' Inhibited'; type: functional; procedure, shortened: as §3
[28] = tested on: P388; experiment: Antitumor activity in P388/ADR (adriamycin resistant) in male BDF1 mice measured as optimal dose at dose 0.10-1.0 mg/kg/ inj, inp
[29] = species on record: Rattus norvegicus; experiment: Percent of the unidentified metabolites isolated from incubation mixture containing rat microsomes; type: functional; procedure, shortened: as §2
[30] = tested on: P388 (Mus musculus); experiment: Percent of the unidentified metabolites isolated from incubation mixture containing tumor cell homogenate(T)
[31] = tested on: HT-29; experiment: 50% inhibition of incorporationf precursor [3H]thymidine into RNA HT-29 cell lines; type: functional, cell-based; details: Homo sapiens, HT-29, 2 h; in the assay text read “[14C]uridine” for “[3H]thymidine”; procedure, shortened: as §7
[32] = tested on: MC-38; experiment: Activity against advanced carcinoma C38 Tumor in CDF1 Mice at dose 0.60 mg/ kg measured as % inhibition of tumor; type: functional; details: Mus musculus
[33] = species on record: Rattus norvegicus; experiment: Percent of the SAD isolated from incubation mixture containing rat micro somes, after 20.0 min
[34] = tested on: MC-38; experiment: Mean survival time of treated / untreated group x100. (number of over 100-day survivors/number of total mice in the group) at a dose 0.30 mg/kg; type: functional, Mus musculus; details: dose 0.3 mg/kg; procedure, shortened: as §1

Cc1c2oc3c(C)c4oc(CC(=O)NCCCCN)nc4c(C(=O)N[C@@H]4C(=O)N[C@H](C(C)C)C(=O)N5CCC[C@H]5C(=O)N(C)CC(=O)N(C)[C@@H](C(C)C)C(=O)O[C@@H]4C)c3nc-2c(C(=O)N[C@@H]2C(=O)N[C@H](C(C)C)C(=O)N3CCC[C@H]3C(=O)N(C)CC(=O)N(C)[C@@H](C(C)C)C(=O)O[C@@H]2C)c(N)c1=O
T/C [1]: 231% | Activity [2]: 10% | NADPH oxidation (nM min-1 (mg of protein)-1) [3]: 87.1 | Activity [4]: 40% | Toxic deaths [5]: 0 | Activity [6]: 50% | Activity [7]: 45% | ILS at 0.3 mg/kg [8]: 114% | Activity [9]: 20% | Toxic deaths [10]: 1 | Activity [11]: 58% | MST [12]: 62 | inhibition in vivo at 0.3 mg/kg [13]: 80% | IC50 [14]: 55 nM | Activity [15]: 5% | Toxic deaths [16]: 2 | inhibition in vivo at 1.2 mg/kg [17]: 94% | IC50 [18]: 365 nM | T/C [19]: 250% | Activity [20]: 8% | IC50 [21]: 430 nM | Activity [22]: 20% | Activity [23]: 40% | Activity [24]: 5% | Adrenochrome formation [25]: 22.1 nM min-1 (mg of protein)-1 | Activity [26]: 10% | Adrenochrome formation [27]: Inhibited | optimal dose [28]: 1 mg/kg | Activity [29]: 8% | Activity [30]: 5% | IC50 [31]: 65 nM | inhibition in vivo at 0.6 mg/kg [32]: 93% | Activity [33]: 65% | T/C [34]: 170%
